Only some compounds are listed: those with a hit (about 1.6% of all), similar ones and a draw of the others.
HNF4A DNA FP: change in binding of human HNF4 alpha to DNA | HNF4a-FITC DNA binding, fluorescence polarization, 1 h | activity change, % at 10 µM | hit rate 0.3% among 360,000 | AID 1224865; in the data active = activity change above about 30%, passing the limit was not always enough
SENP1 inh: SENP1 (human) catalytic domain inhibition. recombinant SENP1 catalytic domain, CyPet-SUMO1-YPet FRET cleavage. inhibition, % at 10 µM. hit rate 0.21% among 360,000;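 active = inhibition at least 30% at 10 µM, raw YFP signal under a set limit, fluorescence ratio 0.5 to 1.5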
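Assay system: hSENP1 catalytic domain, recombinant. Amount: SENP1 enzyme, 20 pM final. Schedule: 50 min reaction, RT, dark. Technique: FRET, CFP and YFP emission. Control set: no-enzyme wells low, DMSO-plus-enzyme wells high control.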
Rpn11 block: Rpn11 (human) deubiquitinase inhibition; human 26S proteasome, Ub4-pepOG fluorescence polarization; 20S core pre-blocked with epoxomicin; inhibition, % at 20 µM; hit rate 0.59% among 360,000; AID 588493;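 active = inhibition at 20 µM, scaled to each plate's controls, above about 33%, limit read from the data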
CSN inh: blocks human CSN-mediated cullin deneddylation; hit rate 0.38% among 360,000; Purified CSN, SCF-Nedd8-OG deneddylation, fluorescence polarization; AID 651999; inhibition, % at 12.5 µM; Q92905;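 active = pattern-corrected inhibition above about 35%, with an unprinted fluorescence ratio check between 0.5 and 1.5, limit read from the data, passing the limit was not always enough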
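Assay system: Purified human Csn5 enzyme expressed in HEK293T cells | Amount: Enzyme 0.24 nM | Measured by: Fluorescence polarization readout | Medium: Tris/NaCl/DTT buffer, pH 7.5 | Compound dosing: One concentration, 12.5 µM, 0.25% DMSO | Times: 90 min incubation of compound, enzyme and substrate at room temperature | Control set: no-enzyme wells high, enzyme-with-substrate wells low | Read-out: % inhibition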
TPT1 inh: inhibitors of Candida albicans tRNA 2'-phosphotransferase TPT1; recombinant caTPT1, FP RNA substrate dephosphorylation; inhibition, % at 5 µM; hit rate 0.81% among 300,000;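 active = inhibition above the mean of all tested compounds plus 3 SD, set per screening campaign, cut at about 24% in these data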
Rpn11 confirm: Rpn11 inhibition confirmation, single concentration. shares compounds with Rpn11 block. purified human 26S proteasome, Ub4-pepOG fluorescence polarization; proteasome pretreated with epoxomicin. inhibition, % at 20 µM. hit rate 29% among 1,900
MMP-2 counter: MMP-2 (human) inhibition counter-screen. shares compounds with Rpn11 block. recombinant MMP-2, FRET peptide cleavage fluorescence. inhibition, % at 20 µM. hit rate 4% among 1,900;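 note: human MMP-2 activated beforehand with APMA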
Target sequence (P08253 whole entry, looked up): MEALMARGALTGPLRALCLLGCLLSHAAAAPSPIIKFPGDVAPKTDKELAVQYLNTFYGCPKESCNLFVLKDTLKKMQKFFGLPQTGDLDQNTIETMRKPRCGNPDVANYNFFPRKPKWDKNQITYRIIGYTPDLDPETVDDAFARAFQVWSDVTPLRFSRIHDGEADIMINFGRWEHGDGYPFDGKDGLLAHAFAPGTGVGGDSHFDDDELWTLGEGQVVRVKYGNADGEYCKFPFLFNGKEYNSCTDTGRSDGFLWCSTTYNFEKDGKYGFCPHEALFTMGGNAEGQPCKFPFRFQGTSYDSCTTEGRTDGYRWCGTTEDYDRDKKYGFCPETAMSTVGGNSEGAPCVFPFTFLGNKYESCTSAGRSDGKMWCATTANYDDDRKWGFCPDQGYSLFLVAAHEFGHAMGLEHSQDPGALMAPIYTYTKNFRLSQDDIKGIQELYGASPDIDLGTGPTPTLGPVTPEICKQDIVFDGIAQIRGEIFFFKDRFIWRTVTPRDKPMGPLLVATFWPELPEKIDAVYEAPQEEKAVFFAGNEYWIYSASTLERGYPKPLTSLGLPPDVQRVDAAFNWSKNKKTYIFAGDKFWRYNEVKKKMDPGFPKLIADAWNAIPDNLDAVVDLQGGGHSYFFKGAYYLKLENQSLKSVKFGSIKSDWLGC
Thrombin inh: counter-screen for RPN11 inhibitors: inhibition of bovine thrombin; shares compounds with Rpn11 block; AID 602333; hit rate 13% among 1,900; inhibition, % at 20 µM; bovine thrombin cleavage of Ub4-pepOG, fluorescence polarization;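 active = mean inhibition at least 40% at 20 µM, or signal 3 deviations below plate average, so some actives read negative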
Large screens that a line does not name were inactive (follow-up assays come after a bar, where shown). Cut-off read from the data, not from the text of the source, unless noted: active = inhibition above about 40%; inactive = the rest.

Cc1oc(-c2cccs2)cc1C(=O)N1CCCC(C)(C(=O)O)C1 (centres undefined)	none (no result: TPT1 inh)
COc1cc(-c2cc(-c3ccc(F)cc3)nc(N)c2C#N)ccc1O	HNF4A DNA FP 83, Rpn11 block 97 | Rpn11 confirm inactive | MMP-2 counter inactive | Thrombin inh inactive
CCOc1ccccc1NC(=O)CCC(=O)Nc1nnc(C2CCCCC2)s1	none
CCC(C)(C(=O)Nc1ccc2c(c1)OCCO2)N(C(C)=O)c1ccc(C(N)=O)cc1 (centres undefined)	Rpn11 block 51 | Rpn11 confirm inactive | MMP-2 counter inactive | Thrombin inh inactive
O=C(COc1ccc(/C=N/NC(=O)c2cc3ccccc3o2)cc1Cl)Nc1ccccc1	HNF4A DNA FP 45, Rpn11 block active, CSN inh 120 | Rpn11 confirm inactive | MMP-2 counter inactive | Thrombin inh inactive
COc1ccc(OC)c(NC(=O)CSc2nncc(=O)n2N)c1	none
CCOC1=C/C(=C/c2c(N)n3nc(CC(=O)N4CCCC4)sc3nc2=O)C=CC1=O	Rpn11 block 71 | Rpn11 confirm inactive | MMP-2 counter inactive | Thrombin inh inactive
O=S(=O)(c1ccc(Cl)cc1)N1CCCc2ccccc21	none
COc1ccc(OC)c(N=C(C)C2=C(O)COC2=O)c1	Rpn11 block 108 | Rpn11 confirm inactive | MMP-2 counter inactive | Thrombin inh inactive
C/C(=N\Nc1ccccc1[N+](=O)[O-])c1ccc(N2CCOCC2)cc1	none
COCCOC(=O)C1=C(C)NC(=O)NC1c1c(OC)ncnc1OC (centres undefined)	Rpn11 block 164 | Rpn11 confirm inactive | MMP-2 counter inactive | Thrombin inh inactive
COC(=O)C(Sc1ccc(Cl)cc1)C1SC(=S)N(Cc2ccccc2)C1=O (centres undefined)	Rpn11 block 56 (no result: TPT1 inh) | Rpn11 confirm inactive | MMP-2 counter inactive | Thrombin inh inactive
CC(=O)N1CCOc2ccc(S(=O)(=O)NCC3CCC(C(=O)Nc4ncccc4C)CC3)cc21 (centres undefined)	none
CCn1nnnc1NCc1ccc(N2CCCC2)cc1	Rpn11 block 59 | Rpn11 confirm inactive | MMP-2 counter inactive | Thrombin inh inactive
Oc1ccc(Cl)c2cccnc12	none (no result: TPT1 inh)
O=C(NCCCN1CCCCCC1)c1ccc2c(Cl)c3c(nc2c1)CCCC3	Rpn11 block 75 | Rpn11 confirm inactive | MMP-2 counter inactive | Thrombin inh inactive
CC1=CSC2=NC(=O)/C(=C\c3cccn3-c3ccccc3)C(=N)N12	none
COc1ccc(Cn2nnnc2C(c2cccs2)N2CCN(c3ccc([N+](=O)[O-])cc3)CC2)cc1 (centres undefined)	Rpn11 block 89 | Rpn11 confirm inactive | MMP-2 counter inactive | Thrombin inh inactive
O=C(O)CSc1ncnc2nc[nH]c12	Rpn11 block 168 | Rpn11 confirm inactive | MMP-2 counter inactive | Thrombin inh inactive
COC(=O)c1[nH]c2ccc(C)cc2c1NC(=O)CN1CCCc2ccccc21	Rpn11 block 66 | Rpn11 confirm 48 | MMP-2 counter inactive | Thrombin inh inactive
Cc1ccc(CSc2sc(C(=O)c3ccccc3)c(N)c2C#N)cc1	Rpn11 block 80.6 | Rpn11 confirm inactive | MMP-2 counter inactive | Thrombin inh inactive
COCCNC(=O)C1(C)CCCN(C(=O)c2cc(C)oc2C)C1 (centres undefined)	none (no result: TPT1 inh)
CCc1ccccc1NC(=O)CN1C(=O)C2CCCN2c2ncc(Cl)cc21 (centres undefined)	Rpn11 block 40.8 | Rpn11 confirm inactive | MMP-2 counter inactive | Thrombin inh inactive
Cc1ccc2oc(=O)c(/C=C(\O)c3ccco3)nc2c1	HNF4A DNA FP 41, Rpn11 block 66 | Rpn11 confirm 70 | MMP-2 counter inactive | Thrombin inh inactive
Cc1sc(-n2c(C)cc(/C=N/n3cnnc3)c2C)c(C#N)c1C	none
O=C(NC(=S)Nc1ccc2oc(=O)ccc2c1)c1cc2ccccc2o1	Rpn11 block 42 | Rpn11 confirm inactive | MMP-2 counter inactive | Thrombin inh inactive
Cc1cccc(NC(=O)c2cc(Cl)ccc2[N+](=O)[O-])c1	Rpn11 block 73 | Rpn11 confirm inactive | MMP-2 counter inactive | Thrombin inh inactive
CCC(=O)NCc1cc(-c2nn(C)c(=O)c3ccccc23)ccc1C	none
CCN(CC(=O)Nc1ccc2c(c1)OCCO2)C(=O)/C=C/c1cccc(Br)c1	none
CC(=O)Oc1oc(-c2ccccc2)nc1C=Nc1ccc(N(C)C)cc1	none
COc1ccc(NC(=O)CCn2c(=S)[nH]c3ccccc3c2=O)cc1Cl	HNF4A DNA FP 42, Rpn11 block 129 (no result: TPT1 inh) | Rpn11 confirm 63 | MMP-2 counter inactive | Thrombin inh inactive
S=c1[nH]nc(-c2ccco2)n1-c1ccccc1Cl	none
NC(=O)CC(NC(=O)Cc1ccc(Br)cc1)c1ccc(NCCc2ccc(Cl)cc2)c([N+](=O)[O-])c1 (centres undefined)	Rpn11 block 45 (no result: TPT1 inh) | Rpn11 confirm inactive | MMP-2 counter inactive | Thrombin inh inactive
Cc1cc(C)c2c(=O)[nH]c(SCC(=O)c3ccc(F)c(C)c3)nc2n1	none (not shown: Rpn11 block)
CC(C)(C)OC(=O)CN1C(=O)S/C(=C\c2ccc(-c3cccc(C(=O)O)c3)o2)C1=O	none (no result: HNF4A DNA FP, SENP1 inh, Rpn11 block, CSN inh)
C=CCN(Cc1cn(C)nc1-c1cccc(Cl)c1)C1CCS(=O)(=O)C1 (centres undefined)	none
CC[C@H](C)[C@H]1CNC(=S)N1CC1CCN(CCC(C)C)CC1	none (no result: TPT1 inh)
O=C(c1ccnc(Cl)c1)N1CCCC(N2CCN(c3ccccc3F)CC2)C1 (centres undefined)	Rpn11 block 54 | Rpn11 confirm inactive | MMP-2 counter inactive | Thrombin inh inactive
CC[C@@]1(C(=O)OC)N[C@H](CN(C)C(=O)COC)[C@@H]2C(=O)N(Cc3ccccc3)C(=O)[C@@H]21	none (no result: TPT1 inh)
Cn1c(N/N=C/c2ccccc2)nc2sc3c(c2c1=O)CCC3	Rpn11 block 53 | Rpn11 confirm inactive | MMP-2 counter inactive | Thrombin inh inactive
O=C(Nc1ccc(-c2nc3ccccc3s2)c(O)c1)C1=COCCO1	Rpn11 block 48 | Rpn11 confirm 43 | MMP-2 counter inactive | Thrombin inh inactive
Cc1ccc(CCNC(=O)c2coc3nc4ccccc4nc23)cc1	Rpn11 block 41 | Rpn11 confirm inactive | MMP-2 counter inactive | Thrombin inh inactive
CCOc1ccc(N2C(=O)/C(=C\c3ccc(OC)c(O)c3)S(=O)(=O)C2c2cccc([N+](=O)[O-])c2)cc1 (centres undefined)	none
COc1cc(-c2nc3cccc(C)n3c2NCC2CCCO2)ccc1O (centres undefined)	Rpn11 block 42 | Rpn11 confirm inactive | MMP-2 counter inactive | Thrombin inh active

Source: PubChem
